# Experimental data gathered from unrelated publications.
# HLA class I histocompatibility antigen, B alpha chain: HLA class I histocompatibility antigen, B alpha chain (Homo sapiens, UniProt P01889)
# HTR2C: 5-hydroxytryptamine receptor 2C (HTR2C, Homo sapiens, UniProt P28335)
# PLK1 polo-box: Serine/threonine-protein kinase PLK1, polo-box (PLK1, Homo sapiens, UniProt P53350)
# HTR2B: 5-hydroxytryptamine receptor 2B (HTR2B, Homo sapiens, UniProt P41595)
Compound,target,test,conditions,quantity,result
CC(C)CC[C@@H](O)[C@@H](C)[C@H]1CC[C@H]2[C@@H]3CC=C4C[C@@H](O)CC[C@]4(C)[C@H]3CC[C@]12C,"Cholesterol side-chain cleavage enzyme, mitochondrial (CYP11A1, Homo sapiens, UniProt P05108)",binding,,Kd,163 nM
CSCC[C@H](NC(=O)[C@H](CO)NC(=O)[C@H](CC(C)C)NC(=O)[C@H](CO)NC(=O)[C@H](Cc1c[nH]cn1)NC(=O)CNC(=O)[C@H](Cc1ccc(O)cc1)NC(=O)[C@H](CC(C)C)NC(=O)[C@@H](N)CCCNC(=N)N)C(=O)O,"HLA class I histocompatibility antigen, B alpha chain",cell-free assay,,IC50,583 nM
COc1cc2c(cc1OC)CN(CCc1ccc(NC(=O)c3cccc4c(=O)c5cccc(OC)c5[nH]c34)cc1)CC2,HTR2C,cell-free assay,,Ki,94 nM
COc1cc(CCNC(c2ccccc2O)C2CC2)c(OC)cc1C#N (stereo not shown),HTR2C,"calcium signal, agonist",,EC50,> 10000 nM
CC[C@H](C)[C@H](NC(=O)[C@@H]1CCCN1C(=O)[C@H](CCC(=O)O)NC(=O)[C@H](CC(C)C)NC(=O)[C@@H](N)C(C)C)C(=O)N[C@@H](CC(C)C)C(=O)N[C@@H](Cc1c[nH]cn1)C(=O)N[C@@H](CO)C(=O)N[C@H](C(=O)O)[C@@H](C)OP(=O)(O)O,PLK1 polo-box,"binding, MST",pH 8,Kd,13.7 nM
CC[C@H](C)[C@H](NC(=O)[C@@H](N)CCCNC(=N)N)C(=O)N[C@@H](Cc1ccc(O)cc1)C(=O)NCC(=O)N1CCC[C@H]1C(=O)N1CCC[C@H]1C(=O)N[C@@H](Cc1c[nH]cn1)C(=O)N[C@@H](CCC(N)=O)C(=O)N[C@@H](Cc1ccccc1)C(=O)O,"HLA class I histocompatibility antigen, B alpha chain",cell-free assay,,IC50,2300 nM
COc1cc2c3c(c1OC)-c1c(cccc1OC)CC3N(C)CC2 (racemic),HTR2B,"ligand displacement, radioligand",,Ki,596 nM
N#CC(C#N)=Cc1ccc([N+](=O)[O-])c(O)c1,"Casein kinase I isoform delta (CSNK1D, Homo sapiens, UniProt P48730)","binding, SPR",,Kd,> 50000 nM
CC(C)C[C@H](NC(=O)[C@H](CC(C)C)NC(=O)[C@@H]1CCCN1C(=O)[C@H](C)NC(=O)[C@@H](NC(=O)[C@H](C)N)C(C)C)C(=O)N[C@@H](Cc1c[nH]cn1)C(=O)N[C@@H](CO)C(=O)N[C@H](C(=O)O)[C@@H](C)OP(=O)(O)O,PLK1 polo-box,"binding, MST",pH 8,Kd,46.3 nM
CC[C@H](C)[C@H](NC(=O)[C@H](CCCNC(=N)N)NC(=O)[C@H](CC(N)=O)NC(=O)[C@H](Cc1ccccc1)NC(=O)[C@@H](NC(=O)[C@@H](N)Cc1ccc(O)cc1)[C@@H](C)O)C(=O)N[C@@H](Cc1c[nH]cn1)C(=O)N[C@@H](CCC(=O)O)C(=O)N[C@@H](Cc1ccccc1)C(=O)O,"HLA class I histocompatibility antigen, B alpha chain",cell-free assay,,IC50,44000 nM
COc1cc(CCNC2CCCc3cccc(O)c32)c(OC)cc1C#N (stereo not shown),HTR2C,"G protein activation, agonist, BRET",,EC50,5900 nM
CC[C@H](C)[C@H](NC(=O)[C@@H]1CCCN1C(=O)[C@H](Cc1c[nH]cn1)NC(=O)[C@H](CCCCN)NC(=O)[C@H](Cc1ccccc1)NC(=O)[C@H](CC(C)C)NC(=O)[C@@H](N)CCCCN)C(=O)N[C@@H](CCC(N)=O)C(=O)N[C@@H](CC(C)C)C(=O)O,"HLA class I histocompatibility antigen, B alpha chain",cell-free assay,,IC50,7480 nM
c1cncc([C@@H]2CCCN2)c1,"Neuronal acetylcholine receptor; alpha3/beta4 (Rattus norvegicus, UniProt P04757+P12392)","cell-free assay, radioligand",,Ki,1300 nM
COc1cc(C(F)(F)F)c(OC)cc1C1CCCNC1 (stereo not shown),HTR2C,"calcium signal, agonist",,EC50,71 nM
CC[C@H](C)[C@H](NC(=O)[C@H](Cc1ccccc1)NC(=O)[C@@H]1CCCN1C(=O)CNC(=O)[C@H](Cc1ccc(O)cc1)NC(=O)[C@H](CCSC)NC(=O)[C@@H](N)CCCNC(=N)N)C(=O)N[C@@H](Cc1c[nH]cn1)C(=O)N[C@@H](Cc1ccccc1)C(=O)O,"HLA class I histocompatibility antigen, B alpha chain",cell-free assay,,IC50,31400 nM
COc1cc2c(cc1OC)-c1c(OC)c(OC)cc3c1[C@H](C2)N(C)CC3 (racemic),HTR2B,"ligand displacement, radioligand",,Ki,613 nM
